Screens deposited in PubChem BioAssay by Johns Hopkins Ion Channel Center.
Kir21 inh = blocks the mouse Kir2.1 inward-rectifier potassium channel. hit rate 0.85% among 310,000. HEK293-Kir2.1, FluxOR thallium flux fluorescence; stronger effect = lower value. B-score at 10 µM;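 active = fluorescence ratio B-score at or below minus 3 SD of library scores, with starting-brightness B-score within 2 SD, cut at about -4.2 in these data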;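 note: channel flux triggered by added potassium and thallium sulfate stimulus; B-score of peak minus minimum fluorescence over baseline after thallium stimulus; more negative B-score means stronger Kir2.1 block with less thallium influx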
Target sequence (P35561 whole entry, looked up): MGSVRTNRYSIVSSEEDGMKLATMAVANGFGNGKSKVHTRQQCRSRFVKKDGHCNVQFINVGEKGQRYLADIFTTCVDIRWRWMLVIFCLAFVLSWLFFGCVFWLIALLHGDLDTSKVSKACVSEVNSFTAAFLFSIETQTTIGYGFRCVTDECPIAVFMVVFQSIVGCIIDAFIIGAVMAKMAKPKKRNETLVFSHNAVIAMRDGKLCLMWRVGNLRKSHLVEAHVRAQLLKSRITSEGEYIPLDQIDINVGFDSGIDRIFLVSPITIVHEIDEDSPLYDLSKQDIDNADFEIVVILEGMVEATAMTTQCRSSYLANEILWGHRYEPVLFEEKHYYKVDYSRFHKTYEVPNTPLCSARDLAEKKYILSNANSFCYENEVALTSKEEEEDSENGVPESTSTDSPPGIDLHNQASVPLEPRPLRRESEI
KCNK9 inh = human KCNK9 channel inhibition. AID 488922. hit rate 1.2% among 310,000. HEK293 KCNK9, FluxOR thallium flux fluorescence; stronger effect = lower value. B-score at 10 µM. Q9NPC2;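 active = ratio B-score over 3 SD below the library mean, with starting fluorescence within 5 SD of its mean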;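 note: negative B-score means less thallium flux so channel inhibition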
KCNK3 inh = human KCNK3 channel inhibition, primary screen. O14649. hit rate 0.84% among 340,000. B-score at 10 µM. AID 602410. CHO-KCNK3 thallium flux, FluxOR fluorescence; stronger effect = lower value;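 active = B-score under library mean minus 4 SD, starting fluorescence ratio at most library mean plus 5 SD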;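 note: more negative B-score means stronger inhibition of thallium flux through KCNK3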
KCNQ1 inh = blocks the human KCNQ1 potassium channel | P51787 | CHO-K1 KCNQ1, FluxOR thallium flux fluorescence; stronger effect = higher value | B-score at 10 µM | hit rate 1.3% among 310,000;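 active = compounds whose thallium flux B-score, printed positive for inhibition, exceeds three library SD while starting fluorescence stays within three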;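 note: channel opened by potassium depolarization with thallium stimulus after 20 min compound exposure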
hERG protect = compounds protecting human hERG from proarrhythmic drug block; activation (rescue from dofetilide block), less the hit threshold, % at 10 µM; AID 1511; Q12809; CHO-hERG, FluxOR thallium flux, dofetilide IC70 present; hit rate 0.51% among 310,000;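 active = activation above the mean of controls blocked by dofetilide plus 5 SD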;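 note: thallium influx through hERG after potassium depolarization seen as dye fluorescence rise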
KCNQ1 act = potentiates or activates the human KCNQ1 potassium channel. CHO-K1 KCNQ1, thallium flux FluxOR fluorescence; stronger effect = higher value. B-score at 10 µM. hit rate 0.35% among 310,000. AID 2648;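 active = fluorescence ratio B-score, a plate-corrected score, at least three library SD, with initial intensity B-score within 5 SD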
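Schedule – 37 °C overnight plating, 90-min dark dye load, 20-min compound pretreatment · System – stable KCNQ1 CHO-K1 line · Probe or stimulus – thallium- and potassium-containing depolarizing buffer · Measured by – kinetic FluxOR fluorescence, 10 s baseline plus 110 s post-stimulus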
Of the large screens only hits and unclear results are named; the others gave an inactive call. A selection: hits, their analogues and other compounds. The true share with any hit is near 3.7%.

O=C(O)C1C=Cc2ccccc2N1C(=O)c1ccccc1 (stereo unspecified) (tested in a mixture with another compound)	none (no result: Kir21 inh, KCNK9 inh, KCNQ1 inh, hERG protect, KCNQ1 act)
Cc1nnc(SCc2ccc(F)cc2)n1NC/C=C/c1ccccc1	Kir21 inh -5.06
COc1ccc(CCNC(=O)CSc2ccc3ccccc3c2)cc1OC	Kir21 inh -6.9
O=[N+]([O-])c1ccccc1OCCNCc1ccccc1	hERG protect 7.2
COc1cc(-c2nc(C(=O)NC3CCN(Cc4ccccc4)CC3)cc3c2[nH]c2ccccc23)cc(OC)c1OC	KCNQ1 inh 6
CCN(CC(=O)NCCc1ccc(S(N)(=O)=O)cc1)Cc1nc2ccccc2c(=O)[nH]1	hERG protect 4.8
O=[N+]([O-])c1ccc(N2CCN(S(=O)(=O)c3ccc4ccccc4c3)CC2)cc1NCC1CCCO1 (stereo unspecified)	none
O=C(NC1CCCCC1)C(Cc1ccccc1)NS(=O)(=O)c1cccs1 (stereo unspecified)	hERG protect 7.9
OCCNCc1cccc(OCc2ccc(Cl)cc2)c1	Kir21 inh -8.71
O=C1/C(=C/c2ccc([N+](=O)[O-])cc2)Oc2cc(O)ccc21	KCNQ1 inh 6
COc1ccc(-c2nnc(CSc3nc4ccccc4c(=O)n3CC(C)C)o2)cc1OC	KCNK3 inh -9.51
COc1ccc(/C(N)=N/OC(=O)c2ccc3c(c2)OCO3)cc1OC	hERG protect 5.9
CC(C)(C)OC(=O)C[C@@H]1C/C=C\C[C@H](CC(=O)NCCO)C(=O)N2CCC[C@H]2COC1=O	none (no result: Kir21 inh, KCNK9 inh, KCNQ1 inh, hERG protect, KCNQ1 act)
Oc1c(Cl)cc(Cl)cc1C=Nc1ccc2c(c1)OCCO2	KCNQ1 act 8
COc1ccc(CN2C(=O)CSCC2=O)cc1OC	none
CC(C)C1Cc2c(sc(NC(=S)NC(=O)c3ccccc3)c2C#N)CO1 (stereo unspecified)	none
Cc1ccc(COc2ccc(CNCCCN3CCCCCC3=O)cc2)cc1	Kir21 inh -5.1
COc1ccc(Cl)cc1NC(=O)CN(C)C(=O)Cn1cnc2c1c(=O)n(C)c(=O)n2C	none
Nn1c(Cc2cccc3ccccc23)nnc1SCCOc1ccc(F)cc1	KCNK9 inh -7.9
CCOc1c(OC(C)=O)ccc(/C=C/c2ccc3cccc(OC(C)=O)c3n2)c1[N+](=O)[O-]	KCNQ1 inh 12
COc1ccc([N+](=O)[O-])cc1Nc1c2ccccc2nc2ccccc12	KCNQ1 inh 8
CC12CCC(C(=O)N(CSC(=S)N/N=C\c3ccccc3)C1=O)C2(C)C (stereo unspecified)	KCNQ1 act 15
CC(=O)Nc1ccc(S(=O)(=O)NCCC(=O)NCC2COc3ccccc3O2)cc1 (stereo unspecified)	none
Cc1sc2nc(C3CC3)nc(SCC(=O)N3CCCc4ccccc43)c2c1C	none (no result: KCNK3 inh)
COc1cc2c(cc1OC)CN(C(=O)c1ccc(Cl)c(S(=O)(=O)N3CCCC3)c1)CC2	KCNK3 inh -8.7 (no result: Kir21 inh, KCNK9 inh, KCNQ1 inh, hERG protect, KCNQ1 act)
Cc1ccc(-c2nn(-c3ccccc3)cc2/C=C2\SC(=S)N(CC(=O)O)C2=O)cc1	none
Cc1noc(C)c1COC(=O)c1ccccc1Oc1ccccc1	Kir21 inh -5.1
COc1cccc2cc(C(=O)Nc3ccc(S(=O)(=O)NCC4CCCO4)cc3)c(=O)oc12 (stereo unspecified)	none
CC(C)(/C=N/NC(=O)CSCc1ccc(Cl)cc1)CCC#N	hERG protect 5.1
O=C(CCNC(=O)c1ccc(Br)cc1)NNC(=O)c1ccccc1	none (no result: Kir21 inh, KCNK9 inh, KCNQ1 inh, hERG protect, KCNQ1 act)
O=C(COC(=O)c1c2c(nc3ccccc13)/C(=C\c1ccco1)CC2)NC1CCCC1	KCNK3 inh -9.4 (no result: Kir21 inh, KCNK9 inh, KCNQ1 inh, hERG protect, KCNQ1 act)
CC1N(C)c2cc(NC(=O)c3cccs3)c(P(=O)(Nc3ccc([N+](=O)[O-])cc3)N3CCOCC3)cc2C1(C)C (stereo unspecified)	KCNK9 inh -7.2
CCOC(=O)C1CCCN(C(=O)C(C)(C)Oc2ccc(Cl)cc2)C1 (stereo unspecified)	Kir21 inh -5
CCOP(=O)(OCC)C(NC(=O)c1cccs1)C(F)(F)F (stereo unspecified)	none
CCCCN(CCCC)S(=O)(=O)c1ccc(NC(=O)c2ccc([N+](=O)[O-])cc2Cl)cc1	KCNQ1 inh 7
O=C(CN1C(=O)C(=O)N(C2CCCC2)C1=O)Nc1ccc(OC(F)F)cc1	none (no result: Kir21 inh, KCNK9 inh, KCNQ1 inh, hERG protect, KCNQ1 act)
Cc1ccc(-n2c(-c3cc(-c4ccco4)[nH]n3)n[nH]c2=S)c(Br)c1	KCNQ1 inh 6
Cc1cc(C)nc(SCc2nnc(SCC(=O)N3CCCc4ccccc43)o2)n1	Kir21 inh -5
CCOc1ccc(C2/C(=C(/O)c3ccc4c(c3)CC(C)O4)C(=O)C(=O)N2CCCn2ccnc2)cc1OCC (stereo unspecified)	none
